Assays:
[1] = AUC (0 to 24 hrs) in Wistar-Hannover rat plasma at 4 mg/kg, po and measured up to 24 hrs by LC/MS-MS analysis; assay type: ADME, organism-based; parameters: route oral, dose 4 mg/kg, time <=24
How it was run: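 Male Wistar-Hannover rats (240–350 g), housed singly after 1 week of acclimation, were dosed orally. AUC0–24 came from plasma concentration–time data by the linear trapezoidal rule, averaged for n = 2. Lower detection limit was 1 ng/mL.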

[2] = Toxicity in cynomolgus monkey assessed as reduction in platelet count at >= 30 mg/kg, po after 14 days; assay type: organism-based, Macaca fascicularis; settings: in vivo
Rattus norvegicus = assay: Effect on triglyceride accumulation in Sprague-Dawley rat high fat dietary model at 1 mg/kg, po assessed as reduction in triglyceride level after 42 days by XPT clinical analyzer; assay type: functional; parameters: scale not given: the % may be the effect or the level left; settings: time 42 day
How it was run: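 High-fat-diet-fed Sprague-Dawley rats dosed orally for 42 days, with chow-fed and vehicle controls, n = 10 per group. Read-out is hepatic triglyceride, reported as mean ± SEM.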

TK6 = assay: Genotoxicity in human TK6 cells in presence of (aroclor-induced rat liver S9 fraction/NADPH by micronucleus test; assay type: toxicity, cell-based
How it was run: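 In vitro micronucleus assay in Chinese hamster ovary or TK6 cells, run with and without metabolic activation by aroclor-induced rat liver S9 fraction plus NADPH.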

[3] = Genotoxicity in Salmonella typhimurium TA98 by Ames test; assay type: toxicity; settings: salmonella enterica subsp. enterica serovar typhimurium
How it was run: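 Ames test in Salmonella strains TA98, TA100, TA1535 and TA1537, run with and without aroclor-induced rat liver S9 plus NADPH.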

[4] = molecular target: Broad substrate specificity ATP-binding cassette transporter ABCG2 (Homo sapiens, UniProt Q9UNQ0); assay: Inhibition of human ABCG2 expressed in MDCK2-LE cells in presence of […]; assay type: cell-based, MDCKII-LE
[5] = molecular target: UDP-glucuronosyltransferase 2B15 (Homo sapiens, UniProt P54855); assay: Inhibition of UGT2B15 in human liver microsomes in presence of UDPGA by LC-MS/MS analysis; assay type: ADME
[6] = molecular target: UDP-glucuronosyltransferase 1A9 (Homo sapiens, UniProt O60656); assay: Inhibition of UGT1A9 in human liver microsomes incubated for 30 mins in presence of UDPGA by LC-MS/MS analysis; assay type: ADME
[7] = molecular target: UDP-glucuronosyltransferase 1A6 (Homo sapiens, UniProt P19224); assay: Inhibition of UGT1A6 in human liver microsomes incubated for 90 mins in presence of UDPGA by LC-MS/MS analysis; assay type: ADME
Cytochrome P450 3A4 [8] = molecular target: T1, Cytochrome P450 3A4 (Homo sapiens, UniProt P08684); assay: Activation of CYP3A4 in human hepatocytes at 0.5 to 200 uM; assay type: ADME, cell-based, Hepatocyte; settings: dose 0.5-200 µM
How it was run: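 Individual human hepatocyte lots treated at 0.5–200 µM. Read-out is CYP3A4 enzyme activity.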

Cytochrome P450 1A2 = Cytochrome P450 1A2 (Homo sapiens, UniProt P05177); assay: Activation of CYP1A2 in human hepatocytes at 0.5 to 200 uM; assay type: ADME, cell-based, Hepatocyte; settings: dose 0.5-200 µM
Cytochrome P450 3A4 [9] = molecular target: T1, Cytochrome P450 3A4; assay: inhibition of CYP3A4 in human liver microsomes; assay type: ADME
Cytochrome P450 2B6 = Cytochrome P450 2B6 (Homo sapiens, UniProt P20813); assay: inhibition of CYP2B6 in human liver microsomes; assay type: ADME
NTCP = NTCP (Homo sapiens, UniProt Q14973); assay: Substrate activity at human NTCP stably expressed in HEK293 cells assessed as ratio of total to passive cellular uptake at 1 uM incubated for 0.5 to 4 mins by LC/MS-MS analysis; assay type: cell-based; settings: HEK293 cells stably expressing human NTCP, time 0.5-4 min
How it was run: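 HEK293 cells stably transfected with the transporter, plus wild-type cells, grown to confluence in DMEM with 10% heat-inactivated FBS and 5 µg/mL blasticidin. Washed with HBSS/20 mM HEPES, pH 7.4, then incubated with compound at 37 °C for 0.5–4.0 min. Cells washed ice-cold, lysed in MeOH for LC-MS/MS, uptake normalized to BCA protein. Ratio = transfected/wild-type uptake, averaged over time points.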

[10] = Drug uptake in human hepatocytes assessed as ratio of active uptake intrinsic clearance to passive diffusion clearance at 1 uM up to 15 mins by LC-MS/MS analysis; assay type: ADME, cell-based, Hepatocyte; settings: 0.25 h
[11] = Drug excretion in Wistar-Hannover rat urine at 1 mg/kg, iv and measured up to 24 hrs by LC/MS-MS analysis; assay type: ADME, organism-based; settings: read-out: Drug excretion
[12] = Drug uptake in Wistar-Hannover rat liver at 10 mg/kg, po after 6 hrs by LC/MS-MS analysis; assay type: ADME, organism-based; settings: read-out: Drug uptake
How it was run: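 Male Wistar-Hannover rats, n = 2 or 3, given an oral suspension in 0.5% methyl cellulose with 0.1% Tween 80; one compound was dosed as the HCl salt. Total plasma and liver concentrations were measured 6 h post-dose. Kp = liver/plasma total concentration. Kpu,u uses fu values from equilibrium dialysis.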

[13] = Fraction unbound in monkey liver by equilibrium dialysis method; assay type: ADME, tissue-based, Macaca mulatta; settings: rhesus monkey
How it was run: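 Fraction unbound in plasma and liver tissue was determined by equilibrium dialysis.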

OATP1B1 = molecular target: T2, OATP1B1 (Homo sapiens, UniProt Q9Y6L6); assay: Substrate activity at human OATP1B1 stably expressed in HEK293 cells assessed as ratio of total to passive cellular uptake at 1 to 3 uM incubated for 0.5 to 4 mins by LC/MS-MS analysis; assay type: ADME, cell-based; settings: HEK293 cells stably expressing human OATP1B1, dose 1-3 µM, time 0.5-4 min
T2 sequence (Q9Y6L6 whole entry): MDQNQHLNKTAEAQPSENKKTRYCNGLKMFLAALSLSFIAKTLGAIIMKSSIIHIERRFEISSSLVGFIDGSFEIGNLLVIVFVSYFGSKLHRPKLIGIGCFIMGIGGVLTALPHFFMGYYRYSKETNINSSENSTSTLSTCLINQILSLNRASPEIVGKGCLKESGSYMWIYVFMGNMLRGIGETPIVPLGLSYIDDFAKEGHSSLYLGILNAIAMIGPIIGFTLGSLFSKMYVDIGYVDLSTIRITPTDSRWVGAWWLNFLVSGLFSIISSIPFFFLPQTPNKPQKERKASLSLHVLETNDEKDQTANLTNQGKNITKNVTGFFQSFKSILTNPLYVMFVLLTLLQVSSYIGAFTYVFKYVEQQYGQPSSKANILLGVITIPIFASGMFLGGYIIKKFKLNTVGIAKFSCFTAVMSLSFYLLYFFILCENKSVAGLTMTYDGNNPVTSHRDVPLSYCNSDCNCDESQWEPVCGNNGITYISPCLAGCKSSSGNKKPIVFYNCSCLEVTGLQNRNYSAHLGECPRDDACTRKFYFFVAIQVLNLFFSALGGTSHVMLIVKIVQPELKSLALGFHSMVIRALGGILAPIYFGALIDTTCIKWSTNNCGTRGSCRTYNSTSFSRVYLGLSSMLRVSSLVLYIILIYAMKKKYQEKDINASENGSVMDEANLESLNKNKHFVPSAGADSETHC
How it was run: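 Stably transfected HEK293 cells and wild-type parental cells, cultured to confluency in DMEM with 10% heat-inactivated FBS and 5 µg/mL blasticidin. Uptake at 1–3 µM in HBSS/20 mM HEPES pH 7.4, 37 °C, 0.5–4.0 min. Cells washed in ice-cold buffer, lysed in MeOH, quantified by LC-MS/MS and normalized to protein. Ratio is transfected/parental uptake; >2 denotes substrate.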

[14] = molecular target: P-glycoprotein 1 (Homo sapiens); assay: Inhibition of human ABCB1 expressed in MDCK2-LE cells in presence of […]

T1 sequence (P08684 whole entry): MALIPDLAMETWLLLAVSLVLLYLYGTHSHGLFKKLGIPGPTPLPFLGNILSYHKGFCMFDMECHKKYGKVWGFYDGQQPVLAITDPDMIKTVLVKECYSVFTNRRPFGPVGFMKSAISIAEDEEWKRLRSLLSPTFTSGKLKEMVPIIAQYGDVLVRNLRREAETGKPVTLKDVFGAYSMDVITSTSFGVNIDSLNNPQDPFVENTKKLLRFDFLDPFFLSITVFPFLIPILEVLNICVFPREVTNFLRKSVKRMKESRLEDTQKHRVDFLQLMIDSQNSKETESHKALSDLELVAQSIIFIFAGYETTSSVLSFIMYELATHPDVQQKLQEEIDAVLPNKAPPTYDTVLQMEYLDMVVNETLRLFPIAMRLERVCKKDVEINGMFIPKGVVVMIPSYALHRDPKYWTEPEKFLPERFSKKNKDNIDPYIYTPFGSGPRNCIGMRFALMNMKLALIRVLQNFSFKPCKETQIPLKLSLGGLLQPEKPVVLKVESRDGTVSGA
Chain of UDP-glucuronosyltransferase 1A9 (O60656 whole entry): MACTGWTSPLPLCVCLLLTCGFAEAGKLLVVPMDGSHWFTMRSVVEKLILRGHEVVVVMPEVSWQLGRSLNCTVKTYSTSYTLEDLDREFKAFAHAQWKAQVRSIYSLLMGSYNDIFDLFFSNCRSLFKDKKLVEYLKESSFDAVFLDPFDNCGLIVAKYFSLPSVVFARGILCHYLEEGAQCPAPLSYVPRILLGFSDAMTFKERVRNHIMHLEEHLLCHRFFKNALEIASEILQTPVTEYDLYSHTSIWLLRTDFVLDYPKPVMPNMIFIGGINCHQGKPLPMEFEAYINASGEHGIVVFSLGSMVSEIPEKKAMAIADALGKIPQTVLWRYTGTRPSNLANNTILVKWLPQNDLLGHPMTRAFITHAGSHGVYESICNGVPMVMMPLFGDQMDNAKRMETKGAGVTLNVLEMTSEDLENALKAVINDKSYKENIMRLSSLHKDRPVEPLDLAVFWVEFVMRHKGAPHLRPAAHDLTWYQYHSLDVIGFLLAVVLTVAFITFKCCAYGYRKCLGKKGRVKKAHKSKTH
Chain of NTCP (Q14973 whole entry): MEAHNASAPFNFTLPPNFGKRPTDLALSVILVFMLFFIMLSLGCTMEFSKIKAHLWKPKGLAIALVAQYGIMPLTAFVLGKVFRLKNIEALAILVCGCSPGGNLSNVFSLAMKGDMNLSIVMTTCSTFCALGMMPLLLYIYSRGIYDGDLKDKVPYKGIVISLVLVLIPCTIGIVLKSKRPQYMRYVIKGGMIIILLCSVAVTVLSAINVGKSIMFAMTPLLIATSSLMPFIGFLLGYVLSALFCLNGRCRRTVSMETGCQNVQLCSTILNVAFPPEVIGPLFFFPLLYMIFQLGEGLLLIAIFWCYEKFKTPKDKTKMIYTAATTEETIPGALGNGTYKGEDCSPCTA
Chain of UDP-glucuronosyltransferase 2B15 (P54855 whole entry): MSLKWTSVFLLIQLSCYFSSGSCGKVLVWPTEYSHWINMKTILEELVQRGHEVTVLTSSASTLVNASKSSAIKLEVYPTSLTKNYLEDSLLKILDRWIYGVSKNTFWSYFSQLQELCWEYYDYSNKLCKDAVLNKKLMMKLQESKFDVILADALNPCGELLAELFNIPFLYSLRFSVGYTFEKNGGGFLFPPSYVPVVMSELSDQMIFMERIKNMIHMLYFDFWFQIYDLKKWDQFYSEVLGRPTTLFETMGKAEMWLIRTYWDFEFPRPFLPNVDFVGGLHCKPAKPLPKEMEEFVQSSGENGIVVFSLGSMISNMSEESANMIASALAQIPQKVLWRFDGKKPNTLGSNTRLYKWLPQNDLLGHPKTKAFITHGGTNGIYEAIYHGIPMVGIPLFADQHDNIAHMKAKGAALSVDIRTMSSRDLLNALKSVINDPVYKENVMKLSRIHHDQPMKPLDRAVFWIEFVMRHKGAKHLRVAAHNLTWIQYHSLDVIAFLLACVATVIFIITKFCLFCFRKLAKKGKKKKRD
Chain of Cytochrome P450 2B6 (P20813 whole entry): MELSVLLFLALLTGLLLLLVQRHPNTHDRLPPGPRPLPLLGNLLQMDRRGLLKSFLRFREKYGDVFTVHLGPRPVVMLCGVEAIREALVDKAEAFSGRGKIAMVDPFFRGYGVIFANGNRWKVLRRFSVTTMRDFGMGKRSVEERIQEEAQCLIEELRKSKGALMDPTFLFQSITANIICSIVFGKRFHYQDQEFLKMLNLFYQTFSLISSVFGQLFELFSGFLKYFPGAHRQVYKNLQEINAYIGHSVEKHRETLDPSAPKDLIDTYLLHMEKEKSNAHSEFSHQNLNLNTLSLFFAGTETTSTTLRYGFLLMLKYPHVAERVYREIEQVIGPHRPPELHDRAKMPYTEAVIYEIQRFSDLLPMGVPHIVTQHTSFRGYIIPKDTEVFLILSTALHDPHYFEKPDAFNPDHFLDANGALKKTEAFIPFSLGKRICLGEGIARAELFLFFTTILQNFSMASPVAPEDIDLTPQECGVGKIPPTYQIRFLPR
Chain of UDP-glucuronosyltransferase 1A6 (P19224 whole entry): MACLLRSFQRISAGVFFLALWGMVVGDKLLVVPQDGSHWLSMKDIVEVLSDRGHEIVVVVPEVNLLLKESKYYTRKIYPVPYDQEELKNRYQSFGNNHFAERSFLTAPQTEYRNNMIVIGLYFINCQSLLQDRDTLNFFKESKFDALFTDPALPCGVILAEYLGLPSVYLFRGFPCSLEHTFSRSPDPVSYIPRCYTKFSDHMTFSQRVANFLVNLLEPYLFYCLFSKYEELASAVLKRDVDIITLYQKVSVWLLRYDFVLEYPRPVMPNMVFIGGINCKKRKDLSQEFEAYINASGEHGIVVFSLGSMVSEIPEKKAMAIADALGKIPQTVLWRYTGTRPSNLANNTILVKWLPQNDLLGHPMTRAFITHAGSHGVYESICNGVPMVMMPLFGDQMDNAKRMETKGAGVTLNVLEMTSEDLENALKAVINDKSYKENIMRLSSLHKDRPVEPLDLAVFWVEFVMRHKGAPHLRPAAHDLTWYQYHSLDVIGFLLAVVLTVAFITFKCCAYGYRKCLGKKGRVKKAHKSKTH
Chain of Broad substrate specificity ATP-binding cassette transporter ABCG2 (Q9UNQ0 whole entry): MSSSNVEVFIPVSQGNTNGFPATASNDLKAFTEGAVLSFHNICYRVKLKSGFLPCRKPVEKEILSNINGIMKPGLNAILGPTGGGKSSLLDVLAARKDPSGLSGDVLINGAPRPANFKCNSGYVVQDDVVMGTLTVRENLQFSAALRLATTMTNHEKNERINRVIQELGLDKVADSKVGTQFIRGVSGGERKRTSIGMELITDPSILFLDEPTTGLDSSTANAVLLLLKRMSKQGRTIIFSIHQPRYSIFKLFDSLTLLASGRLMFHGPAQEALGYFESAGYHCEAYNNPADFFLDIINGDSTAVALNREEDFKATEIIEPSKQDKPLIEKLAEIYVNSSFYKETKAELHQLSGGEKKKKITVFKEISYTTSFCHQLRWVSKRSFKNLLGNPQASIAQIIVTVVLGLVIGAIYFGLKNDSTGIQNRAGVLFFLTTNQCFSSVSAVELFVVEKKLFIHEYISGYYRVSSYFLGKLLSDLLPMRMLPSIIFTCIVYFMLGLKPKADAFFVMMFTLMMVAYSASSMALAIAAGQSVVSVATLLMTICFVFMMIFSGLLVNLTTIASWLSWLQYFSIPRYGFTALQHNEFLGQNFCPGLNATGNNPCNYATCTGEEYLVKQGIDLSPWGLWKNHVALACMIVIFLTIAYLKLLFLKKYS
Chain of Cytochrome P450 1A2 (P05177 whole entry): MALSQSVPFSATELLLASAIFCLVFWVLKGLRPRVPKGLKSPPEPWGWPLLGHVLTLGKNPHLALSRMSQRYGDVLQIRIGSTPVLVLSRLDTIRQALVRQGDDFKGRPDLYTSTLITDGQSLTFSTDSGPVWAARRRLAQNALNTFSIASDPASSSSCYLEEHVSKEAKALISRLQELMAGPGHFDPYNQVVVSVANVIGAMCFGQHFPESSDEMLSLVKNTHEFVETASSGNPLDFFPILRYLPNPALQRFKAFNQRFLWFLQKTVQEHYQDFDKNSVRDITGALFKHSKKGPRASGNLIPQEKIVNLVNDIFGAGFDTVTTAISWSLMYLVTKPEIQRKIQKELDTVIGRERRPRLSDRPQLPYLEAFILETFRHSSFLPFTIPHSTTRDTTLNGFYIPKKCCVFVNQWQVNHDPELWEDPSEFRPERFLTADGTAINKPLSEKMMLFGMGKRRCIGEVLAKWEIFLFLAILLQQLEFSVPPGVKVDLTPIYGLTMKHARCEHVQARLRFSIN

For `COc1cc(C(=O)N2CCC3(CC2)CC(=O)c2nn(C(C)(C)C)cc2O3)cc(-c2ccc(C(=O)O)cc2)n1`, the AUC(0-t) [1] was 322 ng·h/mL.
In the case of `COc1cc(C(=O)N2CCC3(CC2)CC(=O)c2c(cnn2C(C)C)C3)cc(-c2ccc(C(=O)O)cc2)n1` [CLESACOSTAT], the Activity [2] is reported as “Toxic”, the Activity (Rattus norvegicus) is reported as 30% and the Activity (TK6) is reported as “Non-Toxic”. For the same molecule, the Activity [3] was “Non-Toxic”, the IC50 [4] was 68 µM and the IC50 [5] was over 20 µM. For the same molecule, the IC50 [6] was over 20 µM, the IC50 [7] was over 20 µM and the Activity (Cytochrome P450 3A4 [8]) was “Not Active”. For the same molecule, the Activity (Cytochrome P450 1A2) was “Not Active”, the IC50 (Cytochrome P450 3A4 [9]) was over 50 µM and the IC50 (Cytochrome P450 2B6) was over 50 µM. For the same molecule, the uptake ratio at 1 µM (NTCP) was 3.2, the Ratio [10] was 8.7 and the dose excreted at 24 h [11] was under 2%. For the same molecule, the concentration at 6 h [12] was 24600 ng/mL, the fraction unbound [13] was 0.15 and the uptake ratio at up to 3 µM (OATP1B1) was 3.5. For the same molecule, the IC50 [14] was 39 µM.

Reference: ChEMBL document CHEMBL4665761, “Optimizing the Benefit/Risk of Acetyl-CoA Carboxylase Inhibitors through Liver Targeting” (J Med Chem, 2020)
